Drawing on ChEMBL document CHEMBL5696442, “Discovery of type II inhibitors of TGFβ-activated kinase 1 (TAK1) and mitogen-activated protein kinase kinase kinase kinase 2 (MAP4K2)” (J Med Chem, 2015), this text covers inhibition and residual activity for three molecules.

The target in experiment [1] is Cyclin-dependent kinase 7 (Homo sapiens) (UniProt P50613). The experiment can be described thus: Inhibition of CDK7 Lys2 labeling site in human A-375 cells at 5 uM by KiNativ Profiling analysis relative to control. Format: cell-based.
Cyclin-dependent kinase 7 (Homo sapiens), sequence (P50613 whole entry): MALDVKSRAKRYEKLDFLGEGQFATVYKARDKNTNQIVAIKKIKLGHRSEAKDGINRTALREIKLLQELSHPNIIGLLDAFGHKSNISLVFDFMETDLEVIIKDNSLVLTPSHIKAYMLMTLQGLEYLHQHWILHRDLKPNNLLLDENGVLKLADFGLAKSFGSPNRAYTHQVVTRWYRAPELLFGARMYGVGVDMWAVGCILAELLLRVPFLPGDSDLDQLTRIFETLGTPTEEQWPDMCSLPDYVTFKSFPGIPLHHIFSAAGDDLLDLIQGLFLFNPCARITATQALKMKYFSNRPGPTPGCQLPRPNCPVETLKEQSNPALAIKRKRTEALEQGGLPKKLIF
Experiment [2] deals with Microtubule-associated serine/threonine-protein kinase 4 (Homo sapiens) (UniProt O15021). The experiment can be described thus: Inhibition of MAST4 Lys2 labeling site in human A-375 cells at 5 uM by KiNativ Profiling analysis relative to control. Format: cell-based. In a few lines:
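Live A375 melanoma cells were treated with compound at 5 or 0.5 μM, then lysed. Lysates were labeled with a lysine-reactive ATP or ADP-biotin probe. Read-out was the compound's protection of kinase labeling sites from probe labeling (KiNativ).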

The target in experiment [3] is Serine/threonine-protein kinase 38-like (Homo sapiens) (UniProt Q9Y2H1). The experiment can be described thus: Inhibition of NDR2 ACT labeling site in human A-375 cells at 5 uM by KiNativ Profiling analysis relative to control. Format: cell-based.
Experiment [4] deals with STE20-like serine/threonine-protein kinase (Homo sapiens) (UniProt Q9H2G2). The experiment can be described thus: Inhibition of SLK Lys2 labeling site harbouring DLKAGNILFTLDGDIK in human A-375 cells at 5 uM by KiNativ Profiling analysis relative to control. Format: cell-based.
Experiment [5] has as its target Protein kinase C delta type (Homo sapiens) (UniProt Q05655). The experiment can be described thus: Inhibition of PRKCD (unknown origin) at 1 uM by Ambit Kinomescan binding assay relative to control; values are per cent of control.
Experiment [6] has as its target Ribosomal protein S6 kinase alpha-1 (Homo sapiens) (UniProt Q15418). The experiment can be described thus: Inhibition of RSK1 domain1 Lys1 labeling site in human A-375 cells at 5 uM by KiNativ Profiling analysis relative to control. The class given is cell-based.
Experiment [7] has as its target Mitogen-activated protein kinase kinase kinase kinase 4 (Homo sapiens, UniProt O95819). As to the kind of experiment: Inhibition of ZC1/HGK Lys2 labeling site in human A-375 cells at 5 uM by KiNativ Profiling analysis relative to control. The class given is cell-based.
The target of experiment [8] is Mitogen-activated protein kinase 7 (Homo sapiens) (UniProt Q13164). As to the kind of experiment: Inhibition of Erk5 Lys2 labeling site in human A-375 cells at 0.05 uM by KiNativ Profiling analysis relative to control. The class given is cell-based.
Mitogen-activated protein kinase 7 (Homo sapiens), sequence (Q13164 2-816 limits assumed): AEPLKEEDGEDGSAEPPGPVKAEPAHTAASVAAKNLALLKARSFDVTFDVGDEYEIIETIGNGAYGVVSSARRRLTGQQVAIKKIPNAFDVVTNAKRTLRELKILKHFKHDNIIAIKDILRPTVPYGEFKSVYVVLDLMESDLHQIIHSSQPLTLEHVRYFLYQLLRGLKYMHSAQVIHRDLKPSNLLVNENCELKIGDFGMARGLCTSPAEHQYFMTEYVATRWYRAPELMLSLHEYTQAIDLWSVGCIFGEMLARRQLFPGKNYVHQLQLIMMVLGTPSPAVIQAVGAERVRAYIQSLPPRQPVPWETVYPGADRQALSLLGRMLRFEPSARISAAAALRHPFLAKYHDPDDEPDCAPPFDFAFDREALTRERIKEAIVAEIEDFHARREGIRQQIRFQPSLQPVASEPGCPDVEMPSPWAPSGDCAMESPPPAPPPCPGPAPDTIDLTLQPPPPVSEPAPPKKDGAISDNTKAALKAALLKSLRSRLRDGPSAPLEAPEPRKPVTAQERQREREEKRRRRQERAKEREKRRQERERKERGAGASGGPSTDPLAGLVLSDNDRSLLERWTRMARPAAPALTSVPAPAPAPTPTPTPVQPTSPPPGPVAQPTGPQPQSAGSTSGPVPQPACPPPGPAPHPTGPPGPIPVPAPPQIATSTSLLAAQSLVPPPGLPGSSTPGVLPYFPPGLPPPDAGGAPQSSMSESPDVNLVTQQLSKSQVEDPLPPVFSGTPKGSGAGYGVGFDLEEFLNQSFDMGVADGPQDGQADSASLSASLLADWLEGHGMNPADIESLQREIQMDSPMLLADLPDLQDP
Experiment [9] addresses Interferon-induced, double-stranded RNA-activated protein kinase (Homo sapiens) (UniProt P19525). The experiment can be described thus: Inhibition of PKR ACT labeling site in human Huh-7 cells at 10 uM by KiNativ Profiling analysis relative to control. Format: cell-based.
Experiment [10] can be described thus: Inhibition of Wnk1/2/3 K2 labeling site in human Huh-7 cells at 10 uM by KiNativ Profiling analysis relative to control. To be noted: condition cancer.
Experiment [11] can be described thus: Inhibition of KHS1 Lys2 labeling site harbouring DIKGANILLTDHGDVKLADFGVAAK in human Huh-7 cell lysate at 1 uM by KiNativ Profiling analysis relative to control. As to conditions: condition cancer.
Experiment [12] has as its target T1, Mitogen-activated protein kinase kinase kinase 2 (Homo sapiens) (UniProt Q9Y2U5).
T1 sequence (whole entry): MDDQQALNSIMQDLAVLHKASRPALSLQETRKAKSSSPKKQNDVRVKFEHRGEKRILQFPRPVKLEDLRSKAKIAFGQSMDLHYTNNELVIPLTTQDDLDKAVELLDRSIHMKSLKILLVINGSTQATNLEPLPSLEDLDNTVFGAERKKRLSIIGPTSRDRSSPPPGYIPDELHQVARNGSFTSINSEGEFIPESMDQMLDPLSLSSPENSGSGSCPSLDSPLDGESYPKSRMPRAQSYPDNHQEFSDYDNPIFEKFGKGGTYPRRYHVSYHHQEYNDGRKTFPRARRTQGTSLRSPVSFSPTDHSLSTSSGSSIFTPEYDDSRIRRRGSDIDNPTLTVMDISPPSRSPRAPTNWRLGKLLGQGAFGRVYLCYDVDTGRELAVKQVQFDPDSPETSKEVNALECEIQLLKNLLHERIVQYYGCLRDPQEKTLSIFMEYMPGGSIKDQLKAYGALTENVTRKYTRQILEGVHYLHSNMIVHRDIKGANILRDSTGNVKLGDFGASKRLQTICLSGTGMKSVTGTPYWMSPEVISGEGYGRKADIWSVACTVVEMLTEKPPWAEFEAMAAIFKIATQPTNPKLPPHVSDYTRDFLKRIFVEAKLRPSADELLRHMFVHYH
As to the kind of experiment: Inhibition of MAP3K2 Lys2 labeling site in human Huh-7 cell lysate at 1 uM by KiNativ Profiling analysis relative to control. Format: subcellular.

In experiment [13] the target is T2, Serine/threonine-protein kinase STK11 (Homo sapiens) (UniProt Q15831).
T2 sequence (whole entry): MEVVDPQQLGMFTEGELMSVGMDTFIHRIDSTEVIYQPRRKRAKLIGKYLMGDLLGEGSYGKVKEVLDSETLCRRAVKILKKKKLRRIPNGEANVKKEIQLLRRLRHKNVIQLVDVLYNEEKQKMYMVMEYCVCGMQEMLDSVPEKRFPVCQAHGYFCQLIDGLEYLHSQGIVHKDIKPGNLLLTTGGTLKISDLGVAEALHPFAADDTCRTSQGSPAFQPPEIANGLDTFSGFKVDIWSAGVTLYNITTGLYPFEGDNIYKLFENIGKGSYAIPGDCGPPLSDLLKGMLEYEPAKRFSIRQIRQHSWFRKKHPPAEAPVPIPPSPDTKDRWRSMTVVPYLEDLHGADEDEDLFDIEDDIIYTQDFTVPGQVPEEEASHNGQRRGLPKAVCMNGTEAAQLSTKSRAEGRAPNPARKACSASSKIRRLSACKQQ
The experiment can be described thus: Inhibition of LKB1 Lys2 labeling site in human Huh-7 cells at 1 uM by KiNativ Profiling analysis relative to control. The class given is cell-based.

Interferon-induced, double-stranded RNA-activated protein kinase (Homo sapiens), sequence (P19525 whole entry): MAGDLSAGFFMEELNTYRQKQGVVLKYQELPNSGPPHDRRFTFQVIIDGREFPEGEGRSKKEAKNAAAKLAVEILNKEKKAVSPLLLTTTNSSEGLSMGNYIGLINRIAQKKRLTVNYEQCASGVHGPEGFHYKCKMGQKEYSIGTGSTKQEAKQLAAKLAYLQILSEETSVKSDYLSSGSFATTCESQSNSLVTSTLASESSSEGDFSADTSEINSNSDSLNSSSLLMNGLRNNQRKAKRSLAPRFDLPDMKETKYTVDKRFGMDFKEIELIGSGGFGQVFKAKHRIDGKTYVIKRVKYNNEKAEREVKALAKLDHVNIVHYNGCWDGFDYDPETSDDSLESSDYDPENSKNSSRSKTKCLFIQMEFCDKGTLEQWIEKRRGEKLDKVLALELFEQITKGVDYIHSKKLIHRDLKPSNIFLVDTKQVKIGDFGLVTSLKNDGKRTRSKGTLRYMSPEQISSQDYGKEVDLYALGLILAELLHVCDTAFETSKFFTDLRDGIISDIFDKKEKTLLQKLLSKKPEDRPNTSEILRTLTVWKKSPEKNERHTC
Microtubule-associated serine/threonine-protein kinase 4 (Homo sapiens), sequence (O15021 whole entry): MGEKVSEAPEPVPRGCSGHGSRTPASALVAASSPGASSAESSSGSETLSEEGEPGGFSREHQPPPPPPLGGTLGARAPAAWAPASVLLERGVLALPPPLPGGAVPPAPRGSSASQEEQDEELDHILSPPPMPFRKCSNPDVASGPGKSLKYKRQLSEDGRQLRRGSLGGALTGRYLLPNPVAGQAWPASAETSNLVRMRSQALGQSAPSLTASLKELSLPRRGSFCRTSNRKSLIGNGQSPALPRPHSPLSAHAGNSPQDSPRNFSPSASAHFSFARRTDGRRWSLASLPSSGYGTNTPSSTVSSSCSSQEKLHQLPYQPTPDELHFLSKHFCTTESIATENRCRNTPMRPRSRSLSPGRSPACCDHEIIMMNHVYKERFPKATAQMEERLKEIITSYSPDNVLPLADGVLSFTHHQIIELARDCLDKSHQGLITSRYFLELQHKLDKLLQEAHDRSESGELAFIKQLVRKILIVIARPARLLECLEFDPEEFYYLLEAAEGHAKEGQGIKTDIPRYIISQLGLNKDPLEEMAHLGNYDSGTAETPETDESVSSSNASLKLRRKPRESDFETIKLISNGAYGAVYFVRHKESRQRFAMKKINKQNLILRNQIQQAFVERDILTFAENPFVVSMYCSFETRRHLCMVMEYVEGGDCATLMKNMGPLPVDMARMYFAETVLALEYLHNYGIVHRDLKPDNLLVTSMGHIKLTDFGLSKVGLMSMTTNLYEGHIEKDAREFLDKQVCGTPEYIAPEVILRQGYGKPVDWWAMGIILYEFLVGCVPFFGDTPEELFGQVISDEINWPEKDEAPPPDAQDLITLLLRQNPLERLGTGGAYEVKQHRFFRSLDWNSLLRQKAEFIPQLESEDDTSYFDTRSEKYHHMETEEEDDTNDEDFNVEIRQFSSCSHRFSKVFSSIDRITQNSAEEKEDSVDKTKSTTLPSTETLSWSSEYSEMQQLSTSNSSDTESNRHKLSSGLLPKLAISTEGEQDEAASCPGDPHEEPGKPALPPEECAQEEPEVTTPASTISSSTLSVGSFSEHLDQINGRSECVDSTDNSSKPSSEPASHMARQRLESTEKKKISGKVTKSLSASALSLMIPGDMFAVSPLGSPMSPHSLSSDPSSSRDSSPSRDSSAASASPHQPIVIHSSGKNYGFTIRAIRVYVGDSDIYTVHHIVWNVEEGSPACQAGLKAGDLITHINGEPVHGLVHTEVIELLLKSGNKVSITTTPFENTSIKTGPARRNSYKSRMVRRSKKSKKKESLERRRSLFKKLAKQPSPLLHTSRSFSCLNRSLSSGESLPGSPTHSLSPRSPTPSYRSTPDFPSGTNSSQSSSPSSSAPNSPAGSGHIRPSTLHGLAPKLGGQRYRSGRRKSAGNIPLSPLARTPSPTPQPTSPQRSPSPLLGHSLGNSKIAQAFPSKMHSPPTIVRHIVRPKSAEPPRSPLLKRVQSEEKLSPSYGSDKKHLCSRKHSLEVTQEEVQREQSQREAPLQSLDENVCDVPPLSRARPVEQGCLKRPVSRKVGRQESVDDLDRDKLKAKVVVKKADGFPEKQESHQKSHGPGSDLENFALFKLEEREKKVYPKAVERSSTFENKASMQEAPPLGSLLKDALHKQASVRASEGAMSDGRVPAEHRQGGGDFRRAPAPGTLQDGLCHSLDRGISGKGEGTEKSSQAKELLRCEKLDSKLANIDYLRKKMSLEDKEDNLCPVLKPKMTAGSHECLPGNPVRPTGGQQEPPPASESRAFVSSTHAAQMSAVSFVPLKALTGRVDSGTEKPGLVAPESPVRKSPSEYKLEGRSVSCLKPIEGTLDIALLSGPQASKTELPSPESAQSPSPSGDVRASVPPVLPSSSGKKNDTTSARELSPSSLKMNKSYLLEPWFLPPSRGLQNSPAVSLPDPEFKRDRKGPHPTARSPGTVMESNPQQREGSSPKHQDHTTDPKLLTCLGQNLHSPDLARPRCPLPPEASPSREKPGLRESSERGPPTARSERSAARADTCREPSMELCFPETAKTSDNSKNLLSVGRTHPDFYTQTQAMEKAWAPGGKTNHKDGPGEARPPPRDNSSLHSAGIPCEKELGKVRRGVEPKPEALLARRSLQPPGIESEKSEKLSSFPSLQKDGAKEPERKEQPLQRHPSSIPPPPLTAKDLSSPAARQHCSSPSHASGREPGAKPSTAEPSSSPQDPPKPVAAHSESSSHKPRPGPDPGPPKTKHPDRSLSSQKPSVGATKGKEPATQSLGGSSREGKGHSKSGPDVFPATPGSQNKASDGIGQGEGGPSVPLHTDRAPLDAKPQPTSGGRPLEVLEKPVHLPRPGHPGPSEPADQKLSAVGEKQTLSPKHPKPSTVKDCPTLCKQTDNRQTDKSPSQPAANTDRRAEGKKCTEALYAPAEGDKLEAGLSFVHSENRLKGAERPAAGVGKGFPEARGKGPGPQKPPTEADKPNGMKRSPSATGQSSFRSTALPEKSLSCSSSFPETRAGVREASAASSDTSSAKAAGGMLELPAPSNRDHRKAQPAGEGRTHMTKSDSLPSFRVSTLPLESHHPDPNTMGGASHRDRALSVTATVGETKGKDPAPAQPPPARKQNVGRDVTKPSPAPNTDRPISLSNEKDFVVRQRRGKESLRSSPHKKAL
Ribosomal protein S6 kinase alpha-1 (Homo sapiens), sequence (Q15418 whole entry, the tested form may be a part): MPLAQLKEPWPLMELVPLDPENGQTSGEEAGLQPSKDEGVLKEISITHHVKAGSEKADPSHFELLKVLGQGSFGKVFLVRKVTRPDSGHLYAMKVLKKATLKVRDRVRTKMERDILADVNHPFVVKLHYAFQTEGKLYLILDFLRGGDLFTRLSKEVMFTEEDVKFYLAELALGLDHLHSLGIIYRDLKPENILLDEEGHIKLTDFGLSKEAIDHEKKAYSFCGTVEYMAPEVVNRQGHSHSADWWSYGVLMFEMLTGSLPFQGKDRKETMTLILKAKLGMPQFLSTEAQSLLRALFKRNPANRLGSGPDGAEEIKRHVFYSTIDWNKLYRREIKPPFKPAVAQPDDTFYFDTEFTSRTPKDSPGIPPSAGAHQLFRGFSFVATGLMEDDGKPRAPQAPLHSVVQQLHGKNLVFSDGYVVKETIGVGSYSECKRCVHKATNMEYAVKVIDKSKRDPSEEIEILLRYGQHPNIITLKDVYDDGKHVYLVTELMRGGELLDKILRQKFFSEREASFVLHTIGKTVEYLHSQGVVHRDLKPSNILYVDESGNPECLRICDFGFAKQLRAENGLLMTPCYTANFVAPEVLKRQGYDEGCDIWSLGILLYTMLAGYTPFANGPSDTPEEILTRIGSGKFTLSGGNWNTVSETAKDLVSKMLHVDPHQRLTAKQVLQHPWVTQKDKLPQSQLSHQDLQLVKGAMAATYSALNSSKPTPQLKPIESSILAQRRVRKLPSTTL

Take `CCN1CCN(Cc2ccc(NC(=O)c3ccc(C)c(/C=C/c4cnc5[nH]ccc5c4OC)c3)cc2C(F)(F)F)CC1`: the inhibition in experiment [1] is 38.7%; in experiment [2] it was -8.4%; in [3], -2.6%; in experiment [4], 12.2%. Also, the residual activity in experiment [5] was 60%.
`CCN1CCN(Cc2ccc(NC(=O)c3ccc(C)c(Oc4ccnc5[nH]ccc45)c3)cc2C(F)(F)F)CC1`: the inhibition was -8.6% in [6], 92.7% in experiment [7], 5.3% in [8] and 40.8% in experiment [9]. Besides, in experiment [10], the inhibition at 10 µM is 7.8%.
Turning to `CNc1cc(Oc2cc(C(=O)Nc3cc(N4CCN(C)CC4)cc(C(F)(F)F)c3)ccc2C)ncn1`, the inhibition at 1 µM in [11] was 10.4%. The inhibition was 1.9% in experiment [12] and 15.1% in experiment [13].

By inhibition is commonly meant the drop in the measured response relative to a control, in per cent. The term residual activity denotes the signal under treatment as a percentage of the control signal. A high value points to a small loss of activity.
